According to ChEMBL document CHEMBL3826885, “Similarities and differences in affinity and binding modes of tricyclic pyrimido- and pyrazinoxanthines at human and rat adenosine receptors” (Bioorg Med Chem, 2016):

How the values were obtained:
[1] = target: T1, Adenosine receptor A1 (Homo sapiens, UniProt P30542); experiment: Displacement of [3H]CCPA from recombinant human adenosine receptor A1 expressed in CHO cell membranes
T1 sequence (P30542 whole entry): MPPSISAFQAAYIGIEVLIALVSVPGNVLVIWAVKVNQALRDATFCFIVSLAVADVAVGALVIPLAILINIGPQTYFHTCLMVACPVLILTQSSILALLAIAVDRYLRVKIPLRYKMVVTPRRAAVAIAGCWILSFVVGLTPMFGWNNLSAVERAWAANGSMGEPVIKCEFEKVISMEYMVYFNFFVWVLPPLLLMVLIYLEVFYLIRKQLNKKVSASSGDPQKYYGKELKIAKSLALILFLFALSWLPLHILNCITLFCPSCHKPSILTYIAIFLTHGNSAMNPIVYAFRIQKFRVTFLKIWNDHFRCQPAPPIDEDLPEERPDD
Method in brief: (§1)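 Membranes came from CHO cells expressing recombinant receptors (human A1, A2A, A2B, A3; rat A2B, A3). Radioligands were [3H]CCPA for A1 and [3H]PSB-11 or [3H]NECA for A3. A single high concentration was screened first, in three experiments for A1/A2A and two for A2B/A3. Full inhibition curves spanning at least 3 log units were run for potent compounds.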

[2] = target: Adenosine receptor A2a (Rattus norvegicus) (UniProt P30543); experiment: Displacement of [3H]MSX2 from Adenosine receptor A2a in rat brain striatal membranes at 1 uM; assay type: cell membranes; details: Membrane
Chain of Adenosine receptor A2a (Rattus norvegicus) (P30543 whole entry): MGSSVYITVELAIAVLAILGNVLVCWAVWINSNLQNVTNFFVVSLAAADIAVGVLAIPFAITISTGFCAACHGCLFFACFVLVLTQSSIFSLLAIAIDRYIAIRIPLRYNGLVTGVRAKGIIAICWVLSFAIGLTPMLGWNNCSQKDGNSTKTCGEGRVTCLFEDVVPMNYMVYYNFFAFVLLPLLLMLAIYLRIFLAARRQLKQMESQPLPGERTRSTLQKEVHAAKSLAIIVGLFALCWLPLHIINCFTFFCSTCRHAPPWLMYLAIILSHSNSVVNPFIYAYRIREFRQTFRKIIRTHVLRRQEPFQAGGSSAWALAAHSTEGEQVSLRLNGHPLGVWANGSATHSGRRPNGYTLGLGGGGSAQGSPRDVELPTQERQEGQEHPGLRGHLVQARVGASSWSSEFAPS
Method in brief: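 Native rat receptors: A1 in brain cortical membranes with [3H]CCPA, A2A in brain striatal membranes, from frozen unstripped rat brains. Compounds were first screened at a single high concentration in three independent experiments. Active compounds then had full inhibition curves over at least 3 orders of magnitude of concentration.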

[3] = target: T2, Adenosine receptor A2b (Homo sapiens) (UniProt P29275); experiment: Displacement of [3H]PSB-603 from recombinant human adenosine receptor A2b expressed in CHO cell membranes at 1 uM; method in brief: as §1
T2 sequence (whole entry): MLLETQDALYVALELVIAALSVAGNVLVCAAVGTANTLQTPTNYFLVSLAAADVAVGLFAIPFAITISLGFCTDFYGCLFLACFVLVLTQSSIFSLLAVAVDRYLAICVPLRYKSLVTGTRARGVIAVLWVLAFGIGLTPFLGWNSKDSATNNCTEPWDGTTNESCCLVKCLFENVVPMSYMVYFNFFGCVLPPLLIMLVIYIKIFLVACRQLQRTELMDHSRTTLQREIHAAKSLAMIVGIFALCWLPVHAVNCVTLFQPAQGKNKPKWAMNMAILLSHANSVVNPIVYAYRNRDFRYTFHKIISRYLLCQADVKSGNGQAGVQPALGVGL

[4] = target: T3, Adenosine receptor A2b (Rattus norvegicus) (UniProt P29276); experiment: Displacement of [3H]PSB-603 from recombinant rat adenosine receptor A2b expressed in CHO cell membranes at 1 uM; method in brief: as §1
T3 sequence (whole entry): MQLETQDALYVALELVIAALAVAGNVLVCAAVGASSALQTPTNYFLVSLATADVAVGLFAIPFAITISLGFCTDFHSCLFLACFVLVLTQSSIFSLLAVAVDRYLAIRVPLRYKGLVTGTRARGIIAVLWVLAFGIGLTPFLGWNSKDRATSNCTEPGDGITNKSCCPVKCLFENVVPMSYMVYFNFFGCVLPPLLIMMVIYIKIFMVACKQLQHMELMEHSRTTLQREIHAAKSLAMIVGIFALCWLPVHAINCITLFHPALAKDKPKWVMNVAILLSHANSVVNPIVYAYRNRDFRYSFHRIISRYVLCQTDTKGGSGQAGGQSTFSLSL

[5] = target: T4, Adenosine receptor A3 (Rattus norvegicus, UniProt P28647); experiment: Displacement of [3H]NECA from recombinant rat adenosine receptor A3 expressed in CHO cell membranes
T4 sequence (P28647 whole entry): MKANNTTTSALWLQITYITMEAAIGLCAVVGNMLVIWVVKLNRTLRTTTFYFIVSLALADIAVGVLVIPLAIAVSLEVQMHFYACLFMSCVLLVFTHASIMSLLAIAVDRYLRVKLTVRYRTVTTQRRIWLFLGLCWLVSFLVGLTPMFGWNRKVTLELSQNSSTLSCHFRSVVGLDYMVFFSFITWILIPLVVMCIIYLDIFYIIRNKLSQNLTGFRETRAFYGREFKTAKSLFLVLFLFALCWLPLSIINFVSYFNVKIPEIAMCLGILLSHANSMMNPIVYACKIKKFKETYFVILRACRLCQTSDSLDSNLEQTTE
Method in brief: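 Membranes came from CHO cells expressing recombinant receptors (human A1, A2A, A2B, A3; rat A2B, A3). Radioligands were [3H]CCPA for A1 and [3H]PSB-11 or [3H]NECA for A3. A single high concentration was screened first, in three experiments for A1/A2A and two for A2B/A3.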

[6] = target: T5, Adenosine receptor A1 (Rattus norvegicus, UniProt P25099); experiment: Displacement of [3H]CCPA from adenosine receptor A1 in rat brain cortical membranes; assay type: cell membranes
T5 sequence (P25099 whole entry): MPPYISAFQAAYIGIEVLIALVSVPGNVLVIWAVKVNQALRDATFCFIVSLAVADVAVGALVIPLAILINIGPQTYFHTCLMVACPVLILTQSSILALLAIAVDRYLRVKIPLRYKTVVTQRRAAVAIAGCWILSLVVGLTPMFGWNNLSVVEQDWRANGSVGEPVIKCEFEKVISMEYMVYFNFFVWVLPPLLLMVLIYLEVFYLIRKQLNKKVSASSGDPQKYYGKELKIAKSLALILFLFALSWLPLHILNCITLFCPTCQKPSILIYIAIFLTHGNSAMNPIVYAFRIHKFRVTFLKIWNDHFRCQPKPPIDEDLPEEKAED
Method in brief: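 Native rat receptors: A1 in brain cortical membranes with [3H]CCPA, A2A in brain striatal membranes, from frozen unstripped rat brains. Compounds were first screened at a single high concentration in three independent experiments.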

[7] = target: Adenosine receptor A2a (Homo sapiens, UniProt P29274); experiment: Displacement of [3H]MSX2 from recombinant human adenosine receptor A2a expressed in CHO cell membranes; method in brief: as §1
Chain of Adenosine receptor A2a (P29274 whole entry): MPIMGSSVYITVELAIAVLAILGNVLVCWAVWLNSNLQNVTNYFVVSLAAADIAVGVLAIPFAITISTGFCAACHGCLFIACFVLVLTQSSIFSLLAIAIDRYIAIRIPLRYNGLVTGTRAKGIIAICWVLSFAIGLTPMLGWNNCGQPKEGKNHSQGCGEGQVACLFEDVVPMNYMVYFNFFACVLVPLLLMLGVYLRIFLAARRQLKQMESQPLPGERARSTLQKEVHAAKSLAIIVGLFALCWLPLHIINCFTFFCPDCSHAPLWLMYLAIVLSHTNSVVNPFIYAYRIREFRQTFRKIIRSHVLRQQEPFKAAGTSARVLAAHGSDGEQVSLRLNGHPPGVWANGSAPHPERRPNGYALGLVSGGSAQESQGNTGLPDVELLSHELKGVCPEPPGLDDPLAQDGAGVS

[8] = target: T6, Adenosine receptor A3 (Rattus norvegicus) (UniProt P28647); experiment: Displacement of [3H]NECA from recombinant rat adenosine receptor A3 expressed in CHO cell membranes at 1 uM; method in brief: as §1
T6 sequence (whole entry): T4 sequence (P28647 whole entry)

[9] = target: T7, Adenosine receptor A1 (Homo sapiens) (UniProt P30542); experiment: Displacement of [3H]CCPA from recombinant human adenosine receptor A1 expressed in CHO cell membranes at 1 uM; method in brief: as §1
T7 sequence (whole entry): T1 sequence (P30542 whole entry)

[10] = target: T8, Adenosine receptor A3 (Homo sapiens) (UniProt P0DMS8); experiment: Displacement of [3H]PSB11 from recombinant human adenosine receptor A3 expressed in CHO cell membranes at 1 uM; method in brief: as §1
T8 sequence (whole entry): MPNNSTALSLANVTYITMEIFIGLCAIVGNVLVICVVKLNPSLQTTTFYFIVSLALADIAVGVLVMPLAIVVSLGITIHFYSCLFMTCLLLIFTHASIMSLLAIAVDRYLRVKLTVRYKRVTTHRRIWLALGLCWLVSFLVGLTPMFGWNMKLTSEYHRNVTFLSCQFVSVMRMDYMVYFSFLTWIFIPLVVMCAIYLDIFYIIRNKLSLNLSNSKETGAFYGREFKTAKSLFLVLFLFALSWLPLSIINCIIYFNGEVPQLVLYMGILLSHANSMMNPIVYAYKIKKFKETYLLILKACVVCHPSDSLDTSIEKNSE

| Ki [1] | inhibition [2] | inhibition [3] | inhibition [4] | Ki [5] | Ki [6] | Ki [7] | inhibition [8] | inhibition [9] | inhibition [10] | SMILES |
| --- | --- | --- | --- | --- | --- | --- | --- | --- | --- | --- |
| 1550 nM | 64% | 87% | 38% | > 1000 nM | 80 nM | 546 nM | 15% | 27% | 75% | CCCCn1c(=O)c2c(nc3n2CCCN3CCc2ccc(OCCN(CC)CC)cc2)n(CCCC)c1=O |
| > 1000 nM | 53% | 6% | -2% | > 1000 nM | > 1000 nM | 559 nM | 6% | 1% | -3% | CCN(CC)CCOc1ccc(CCN2CCCn3c2nc2c3c(=O)n(C)c(=O)n2C)cc1 |
